Test results reported in ChEMBL document CHEMBL4257584, “Sterol 14α-Demethylase Structure-Based Optimization of Drug Candidates for Human Infections with the Protozoan Trypanosomatidae” (J Med Chem, 2018).
The source made the active and inactive calls. The calls are words filed in the database; no cut-off is given here.

What was measured:
Mus musculus [1] = assay: Toxicity in Swiss Webster mouse assessed as effect on fur profile at 200 mg/kg, po administered as single dose measured after 48 hrs; assay type: organism-based; conditions: in vivo
How it was run: (§1)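 Swiss Webster mice (21–23 g, n=3) get a single oral 200 mg/kg dose, given as in the PK study. They are inspected for toxic and sub-toxic signs per OECD guidelines (behaviour, motility, neurological state, skin, fur), and body weight is tracked 0–48 h. At 48 h, mice are euthanized and organ weights are normalized to body weight. Blood is taken for haematology and plasma biochemistry.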

[2] = target: Sterol 14-alpha demethylase (Trypanosoma cruzi (strain CL Brener), UniProt Q7Z1V1); assay: Binding affinity to Trypanosoma cruzi Y CYP51A expressed in Escherichia coli
How it was run: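 Recombinant CYP51A from Y strain T. cruzi, expressed in E. coli and purified, titrated spectrally at 0.5 μM P450 in 5 cm path cuvettes with ligand over 0.1–1 μM. Type of absorbance change in difference spectra Δ(A430-A411) plotted against ligand concentration. Apparent Kd obtained by fitting to the Morrison quadratic tight-binding equation by nonlinear regression.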

[3] = Drug uptake in BALB/c mouse blood at 25 mg/kg, po via gavage measured after 4 hrs post dose by […]; assay type: ADME, organism-based; conditions: read-out: Drug uptake
How it was run: (§2)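 BALB/c mice get a single oral gavage dose of 25 mg/kg; tissues are collected 4 h post-dose. About 100 mg tissue is diluted 5-fold in PBS and homogenized. Homogenate is extracted as for plasma (ketoconazole internal standard, acetonitrile extraction) and quantified by HPLC-UV at 291 nm, 0.1 μM detection limit, n=2.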

[4] = Plasma concentration in BALB/c mouse assessed as time until the compound becomes undetectable at 25 mg/kg, po via gavage […]; assay type: ADME, organism-based; conditions: in vivo
How it was run: (§3)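 Single oral gavage dose of 25 mg/kg in BALB/c mice; blood sampled at 1, 2, 4, 6, 10, 16, 24 h. Plasma is diluted in PBS with ketoconazole internal standard, extracted with 80% acetonitrile, dried and redissolved. Analysed by reversed-phase HPLC with UV at 291/250 nm, 0.1 μM detection limit. Lifetime is time until undetectable.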

Mus musculus [5] = assay: Toxicity in Swiss Webster mouse assessed as effect on lung weight at 200 mg/kg, po administered as single dose measured after 48 hrs; assay type: organism-based; conditions: in vivo; how it was run: as §1
[6] = Drug uptake in BALB/c mouse liver at 25 mg/kg, po via gavage measured after 4 hrs post dose by […]; assay type: ADME, organism-based; conditions: read-out: Drug uptake; how it was run: as §2
Mus musculus [7] = assay: Toxicity in Swiss Webster mouse assessed as effect on heart weight at 200 mg/kg, po administered as single dose measured after 48 hrs; assay type: organism-based; conditions: in vivo; how it was run: as §1
Mus musculus [8] = assay: Toxicity in Swiss Webster mouse assessed as effect on animal behavior at 200 mg/kg, po administered as single dose measured after 48 hrs; assay type: organism-based; conditions: in vivo; how it was run: as §1
[9] = target: Lanosterol 14-alpha-demethylase (Trypanosoma brucei brucei (strain 927/4 GUTat10.1)) (UniProt Q385E8); assay: Inhibition of Trypanosoma brucei […] CYP51 expressed in Escherichia coli using [3-3H]-obtusifoliol as substrate after 60 mins by LC-MS analysis
How it was run: (§4)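 Reconstituted reaction: 1 μM purified CYP51, 2 μM T. brucei NADPH-P450 reductase, 100 μM dilauroylphosphatidylcholine, isocitrate dehydrogenase/isocitrate regeneration, 50 mM K phosphate pH 7.2, 10% glycerol. [3-3H]sterol substrate at 50 μM final (eburicol for T. cruzi; obtusifoliol for T. brucei and L. infantum) with inhibitor at 1.1 μM final. Preincubate 60 s at 37 °C, start with 100 μM NADPH, run 60 min, EtOAc extraction. Gives % inhibition of 14α-demethylation, triplicate, mean ± SD.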

[10] = Drug uptake in BALB/c mouse spleen at 25 mg/kg, po via gavage measured after 4 hrs post dose by […]; assay type: ADME, organism-based; conditions: read-out: Drug uptake; how it was run: as §2
Mus musculus [11] = assay: Toxicity in Swiss Webster mouse assessed as effect on neurological conditions at 200 mg/kg, po administered as single dose measured after 48 hrs; assay type: organism-based; conditions: in vivo; how it was run: as §1
Mus musculus [12] = assay: Toxicity in Swiss Webster mouse assessed as effect on body weight at 200 mg/kg, po administered as single dose measured after 48 hrs; assay type: organism-based; conditions: in vivo; how it was run: as §1
Mus musculus [13] = assay: Toxicity in Swiss Webster mouse assessed as alteration in body to organ ratio at 200 mg/kg, po administered as single dose measured after 48 hrs; assay type: organism-based; conditions: in vivo; how it was run: as §1
[14] = Hepatic clearance in CD1 mouse liver microsomes at 1 uM preincubated for 5 mins followed by NADPH addition and measured after 45 mins by LC/MS/MS analysis; assay type: ADME, microsome
Trypanosoma cruzi [15] = assay: Antiparasitic activity against GFP-expressing Trypanosoma cruzi Tulahuen amastigote formss infected in cardiomyocytes assessed as reduction in rate of parasite multiplication within infected cardiomyocytes measured at 72 hrs post infection by fluorescence microscopy; assay type: functional, organism-based
How it was run: (§5)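 GFP-expressing trypomastigotes (Tulahuen or Y strain) infect cardiomyocyte monolayers at 10 parasites per cell, in DMEM + 10% FBS. Unbound parasites are washed off. At 24 h of infection, inhibitors at 0.5–25 nM in DMSO/DMEM are added and cultured 48 h. Read-out is at 72 h post-infection as GFP fluorescence (RFU) after PBS wash; microscopy uses paraformaldehyde fixation, DAPI and phalloidin stain. Triplicate.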

[16] = target: Sterol 14-alpha demethylase (Trypanosoma cruzi (strain CL Brener)) (UniProt Q7Z1V1); assay: Inhibition of Trypanosoma cruzi Y CYP51 expressed in Escherichia coli using [3-3H]-eburicol as substrate after 60 mins by LC-MS analysis; how it was run: as §4
Mus musculus [17] = assay: Toxicity in Swiss Webster mouse at 200 mg/kg, po administered as single dose measured after 48 hrs measured at 48 hrs post dose; assay type: organism-based; conditions: in vivo; how it was run: as §1
[18] = Drug uptake in BALB/c mouse lungs at 25 mg/kg, po via gavage measured after 4 hrs post dose by […]; assay type: ADME, organism-based, Lung; conditions: read-out: Drug uptake; how it was run: as §2
[19] = Maximum plasma concentration in BALB/c mouse at 25 mg/kg, po via gavage by […]; assay type: ADME, organism-based; set-up: dose 25 mg/kg, route oral; how it was run: as §3
Mus musculus [20] = assay: Toxicity in Swiss Webster mouse assessed as effect on biochemical plasma parameters at 200 mg/kg, po administered as single dose measured after 48 hrs; assay type: organism-based; conditions: in vivo; how it was run: as §1
Mus musculus [21] = assay: Toxicity in Swiss Webster mouse assessed as effect on skin at 200 mg/kg, po administered as single dose measured after 48 hrs; assay type: organism-based; conditions: in vivo; how it was run: as §1
[22] = Drug uptake in BALB/c mouse heart at 25 mg/kg, po via gavage measured after 4 hrs post dose by […]; assay type: ADME, organism-based; conditions: read-out: Drug uptake; how it was run: as §2
[23] = target: Putative lanosterol 14-alpha-demethylase (Leishmania infantum, UniProt A2TEF2); assay: Binding affinity to Leishmania infantum CYP51 expressed in Escherichia coli
How it was run: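 Purified E. coli-expressed L. infantum CYP51 at 0.5 μM is titrated with ligand at 0.1–1 μM in 5 cm path cuvettes. Difference-spectrum absorbance change Δ(A430−A411) is plotted against ligand concentration. Apparent Kd comes from a Morrison (quadratic) tight-binding fit by nonlinear regression.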

Mus musculus [24] = assay: Toxicity in Swiss Webster mouse assessed as effect on motility at 200 mg/kg, po administered as single dose measured after 48 hrs; assay type: organism-based; conditions: in vivo; how it was run: as §1
Mus musculus [25] = assay: Toxicity in Swiss Webster mouse assessed as effect on kidney weight at 200 mg/kg, po administered as single dose measured after 48 hrs; assay type: organism-based; conditions: in vivo; how it was run: as §1
[26] = Drug uptake in BALB/c mouse brain at 25 mg/kg, po via gavage measured after 4 hrs post dose by […]; assay type: ADME, organism-based; conditions: read-out: Drug uptake; how it was run: as §2
[27] = Intrinsic clearance in CD1 mouse liver microsomes at 1 uM preincubated for 5 mins followed by NADPH addition and measured after 45 mins by LC/MS/MS analysis; assay type: ADME, microsome; conditions: read-out: CLH
Trypanosoma cruzi [28] = assay: Antiparasitic activity against GFP-expressing Trypanosoma cruzi Y amastigote formss infected in cardiomyocytes assessed as reduction in rate of parasite multiplication within infected cardiomyocytes measured at 72 hrs post infection by fluorescence microscopy; assay type: functional, organism-based; how it was run: as §5
Mus musculus [29] = assay: Toxicity in Swiss Webster mouse assessed as effect on liver weight at 200 mg/kg, po administered as single dose measured after 48 hrs; assay type: organism-based; conditions: in vivo; how it was run: as §1
[30] = target: Putative lanosterol 14-alpha-demethylase (Leishmania infantum) (UniProt A2TEF2); assay: Inhibition of Leishmania infantum CYP51 expressed in Escherichia coli using [3-3H]-obtusifoliol as substrate after 60 mins by LC-MS analysis; how it was run: as §4
Mus musculus [31] = assay: Toxicity in Swiss Webster mouse assessed as effect on spleen weight at 200 mg/kg, po administered as single dose measured after 48 hrs; assay type: organism-based; conditions: in vivo; how it was run: as §1
[32] = Half life in human liver microsomes at 1 uM preincubated for 5 mins followed by NADPH addition and measured by LC/MS/MS analysis; assay type: ADME, microsome; conditions: liver microsomes
[33] = Lipophilicity, log P of the compound; assay type: physicochemical; conditions: octanol/water
[34] = Intrinsic clearance in Sprague-Dawley rat liver microsomes at 1 uM preincubated for 5 mins followed by NADPH addition and measured after 45 mins by LC/MS/MS analysis; assay type: ADME, microsome; conditions: read-out: CLH
[35] = Hepatic clearance in human liver microsomes at 1 uM preincubated for 5 mins followed by NADPH addition and measured after 45 mins by LC/MS/MS analysis; assay type: ADME, microsome
[36] = Half life in CD1 mouse liver microsomes at 1 uM preincubated for 5 mins followed by NADPH addition and measured by LC/MS/MS analysis; assay type: ADME, microsome; conditions: CD1, mouse, liver microsomes
Mus musculus [37] = assay: Drug metabolism in mouse plasma assessed as glucuronidation of the N-pyridinyl site formation at 25 mg/kg, po by HPLC analysis; assay type: ADME, organism-based; conditions: in vivo
[38] = Hepatic clearance in Sprague-Dawley rat liver microsomes at 1 uM preincubated for 5 mins followed by NADPH addition and measured after 45 mins by LC/MS/MS analysis; assay type: ADME, microsome
How it was run: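 Pooled liver microsomes at 0.5 mg/mL: human (mixed gender), male Sprague-Dawley rat, or male CD-1 mouse, with test compound at 1 μM, triplicate. In vitro t1/2 is scaled to CLint (45 mg microsomes/g liver; 45 g liver/kg scaling factor). CLhep uses well-stirred model with hepatic blood flow 21 (human), 70 (rat), 90 (mouse) mL/min/kg.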

[39] = Intrinsic clearance in human liver microsomes at 1 uM preincubated for 5 mins followed by NADPH addition and measured after 45 mins by LC/MS/MS analysis; assay type: ADME, microsome; conditions: read-out: CLH
[40] = Half life in Sprague-Dawley rat liver microsomes at 1 uM preincubated for 5 mins followed by NADPH addition and measured by LC/MS/MS analysis; assay type: ADME, microsome; conditions: Sprague-Dawley, liver microsomes

Lanosterol 14-alpha-demethylase (Trypanosoma brucei brucei (strain 927/4 GUTat10.1)), sequence (Q385E8 1-481): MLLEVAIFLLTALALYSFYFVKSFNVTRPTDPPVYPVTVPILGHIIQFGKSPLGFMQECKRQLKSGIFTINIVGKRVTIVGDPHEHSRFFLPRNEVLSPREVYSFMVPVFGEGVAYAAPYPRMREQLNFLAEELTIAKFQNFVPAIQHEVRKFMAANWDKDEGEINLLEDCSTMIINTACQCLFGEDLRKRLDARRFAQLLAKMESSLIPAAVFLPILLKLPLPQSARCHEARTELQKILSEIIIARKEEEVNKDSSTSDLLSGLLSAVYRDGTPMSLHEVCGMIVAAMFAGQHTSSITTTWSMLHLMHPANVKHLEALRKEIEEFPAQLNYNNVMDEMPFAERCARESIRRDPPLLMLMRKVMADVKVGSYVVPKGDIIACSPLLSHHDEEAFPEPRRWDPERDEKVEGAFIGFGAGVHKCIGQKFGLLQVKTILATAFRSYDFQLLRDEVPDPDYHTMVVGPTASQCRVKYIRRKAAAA
Sterol 14-alpha demethylase (Trypanosoma cruzi (strain CL Brener)), sequence (Q7Z1V1 whole entry, looked up): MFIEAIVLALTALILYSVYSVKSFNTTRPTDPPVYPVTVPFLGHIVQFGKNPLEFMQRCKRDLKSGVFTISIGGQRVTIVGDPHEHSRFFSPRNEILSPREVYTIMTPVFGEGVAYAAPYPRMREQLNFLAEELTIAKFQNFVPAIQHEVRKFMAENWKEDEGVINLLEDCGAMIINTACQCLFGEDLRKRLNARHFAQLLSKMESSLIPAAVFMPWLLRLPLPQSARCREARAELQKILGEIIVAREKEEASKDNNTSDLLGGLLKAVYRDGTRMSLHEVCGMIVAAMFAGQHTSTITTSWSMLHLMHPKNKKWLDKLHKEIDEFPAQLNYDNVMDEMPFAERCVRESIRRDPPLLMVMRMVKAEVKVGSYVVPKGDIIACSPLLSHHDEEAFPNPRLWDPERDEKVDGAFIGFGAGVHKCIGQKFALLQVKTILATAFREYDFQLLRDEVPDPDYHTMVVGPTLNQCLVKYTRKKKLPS
Sterol 14-alpha demethylase, sequence (Q7Z1V1 whole entry): as the sequence (Q7Z1V1 whole entry, looked up) above
Putative lanosterol 14-alpha-demethylase (Leishmania infantum), sequence (A2TEF2 1-480): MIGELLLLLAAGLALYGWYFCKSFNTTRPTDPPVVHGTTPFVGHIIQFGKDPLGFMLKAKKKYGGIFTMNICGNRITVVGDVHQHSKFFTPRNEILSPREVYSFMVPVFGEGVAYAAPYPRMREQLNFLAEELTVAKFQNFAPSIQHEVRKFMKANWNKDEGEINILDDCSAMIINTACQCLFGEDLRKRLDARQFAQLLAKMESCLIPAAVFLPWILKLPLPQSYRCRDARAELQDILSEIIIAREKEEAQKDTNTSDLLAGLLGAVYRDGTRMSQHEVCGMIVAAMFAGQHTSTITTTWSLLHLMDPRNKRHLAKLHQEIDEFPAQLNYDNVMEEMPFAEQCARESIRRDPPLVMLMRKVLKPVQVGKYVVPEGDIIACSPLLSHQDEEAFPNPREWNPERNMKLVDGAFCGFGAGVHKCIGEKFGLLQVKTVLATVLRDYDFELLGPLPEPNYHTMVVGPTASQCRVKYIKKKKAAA
Putative lanosterol 14-alpha-demethylase, sequence (A2TEF2 whole entry): as the sequence (A2TEF2 1-480) above

O=C(N[C@@H](Cn1ccnc1)c1ccc(Cl)cc1Cl)c1ccc(-c2nnc(-c3ccc(F)c(F)c3)o2)cc1
Activity (Mus musculus [1]): Non-Toxic
Kd [2]: 4.2 nM
concentration at 4 h [3]: 36 µM
Time [4]: 16 h
Activity (Mus musculus [5]): Non-Toxic
concentration at 4 h [6]: 38 µM
Activity (Mus musculus [7]): Non-Toxic
Activity (Mus musculus [8]): Non-Toxic
inhibition [9]: Active
concentration at 4 h [10]: 28 µM
Activity (Mus musculus [11]): Non-Toxic
Activity (Mus musculus [12]): Non-Toxic
Activity (Mus musculus [13]): Non-Toxic
CLhep predicted at 1 µM [14]: 34.5 mL/min/kg
EC50 (Trypanosoma cruzi [15]): 1.6 nM
inhibition [16]: Active
NOAEL (Mus musculus [17]): > 200 mg/kg
concentration at 4 h [18]: 46 µM
Cmax [19]: 38 µM
Activity (Mus musculus [20]): Non-Toxic
Activity (Mus musculus [21]): Non-Toxic
concentration at 4 h [22]: 36 µM
Kd [23]: 1.7 nM
Activity (Mus musculus [24]): Non-Toxic
Activity (Mus musculus [25]): Non-Toxic
concentration at 4 h [26]: 8 µM
CLint scaled at 1 µM [27]: 55.8 mL/min/kg
EC50 (Trypanosoma cruzi [28]): 3 nM
Activity (Mus musculus [29]): Non-Toxic
inhibition [30]: Active
Activity (Mus musculus [31]): Non-Toxic

O=C(N[C@@H](Cn1ccnc1)c1ccc(-c2ccc(F)cc2)cc1Cl)c1ccc(-c2nnc(-c3ccncc3)o2)cc1
half-life at 1 µM [32]: 53 min
concentration at 4 h [3]: < 0.1 µM
logP [33]: 5.27
concentration at 4 h [6]: 0.4 µM
concentration at 4 h [10]: < 0.1 µM
CLint scaled at 1 µM [34]: 52.3 mL/min/kg
CLhep predicted at 1 µM [14]: 47.1 mL/min/kg
CLhep predicted at 1 µM [35]: 11.1 mL/min/kg
half-life at 1 µM [36]: 55 min
Drug metabolism (Mus musculus [37]): Metabolite_Detected
concentration at 4 h [18]: 1 µM
Cmax [19]: < 0.1 µM
CLhep predicted at 1 µM [38]: 29.9 mL/min/kg
concentration at 4 h [22]: 0.1 µM
CLint scaled at 1 µM [39]: 23.5 mL/min/kg
half-life at 1 µM [40]: 54 min
concentration at 4 h [26]: < 0.1 µM
CLint scaled at 1 µM [27]: 99 mL/min/kg
